In brackets after ≈: the same amount, converted by molar mass.
Columns and labels:
[1] = system: Aspergillus fumigatus; experiment: Antifungal activity against 10^5 CFU/mL Aspergillus fumigatus MTCC 343 after 48 hrs by agar streak dilution method; format: functional; conditions: MTCC 343, 48 h
Summary of the method: (§1)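 Agar streak dilution for fungi. Stock 100 µg/mL in DMSO; graded amounts were mixed into molten Sabouraud dextrose agar and poured at 4–5 mm depth. Serial dilutions ran over […]. About 10⁵ CFU/mL inoculum was applied, with incubation at 37 ± 1 °C for 48 h. MIC was read from the dilution series.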

[2] = system: Escherichia coli; experiment: Antibacterial activity against 10^5 CFU/mL Escherichia coli MTCC 739 after 24 hrs by agar streak dilution method; format: functional; conditions: MTCC 739, 24 h
Summary of the method: (§2)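 Agar streak dilution. Stock 100 µg/mL in DMSO; graded amounts were mixed into molten nutrient agar and poured at 4–5 mm depth. Plates carried serial dilutions over […]. About 10⁵ CFU/mL of each bacterium was applied, and plates were incubated at 37 ± 1 °C for 24 h. MIC was read from the dilution series.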

[3] = system: Candida albicans; experiment: Antifungal activity against 10^5 CFU/mL Candida albicans MTCC 183 after 48 hrs by agar streak dilution method; format: functional; conditions: MTCC 183, 48 h; summary of the method: as §1
[4] = system: Klebsiella pneumoniae; experiment: Antibacterial activity against 10^5 CFU/mL Klebsiella pneumoniae MTCC 109 after 24 hrs by agar streak dilution method; format: functional; conditions: MTCC 109, 24 h; summary of the method: as §2
[5] = system: Candida albicans; experiment: Antifungal activity against 10^5 CFU/mL Candida albicans MTCC 183 after 48 hrs by disc diffusion technique; format: functional
[6] = system: Pseudomonas aeruginosa; experiment: Antibacterial activity against 10^5 CFU/mL Pseudomonas aeruginosa MTCC 741 after 24 hrs by agar streak dilution method; format: functional; conditions: MTCC 741, 24 h; summary of the method: as §2
[7] = system: Proteus vulgaris; experiment: Antibacterial activity against 10^5 CFU/mL Proteus vulgaris MTCC 1771 after 24 hrs by disc diffusion technique; format: functional
Summary of the method: (§3)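 Disc diffusion on Mueller–Hinton agar poured 5 mm deep. The surface was swabbed with a 10⁵ CFU/mL […] suspension. Filter-paper discs 6.25 mm in diameter were soaked in compound in DMSO and placed on the agar. Plates were incubated 24 h at 37 ± 1 °C, and the inhibition zone was measured in mm. A DMSO disc served as blank.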

[8] = system: Pseudomonas aeruginosa; experiment: Antibacterial activity against 10^5 CFU/mL Pseudomonas aeruginosa MTCC 741 after 24 hrs by disc diffusion technique; format: functional; summary of the method: as §3
[9] = system: Bacillus cereus; experiment: Antibacterial activity against 10^5 CFU/mL Bacillus cereus MTCC 619 after 24 hrs by agar streak dilution method; format: functional; conditions: MTCC 619, 24 h; summary of the method: as §2
[10] = system: Aspergillus clavatus; experiment: Antifungal activity against 10^5 CFU/mL Aspergillus clavatus MTCC 1323 after 48 hrs by disc diffusion technique; format: functional
[11] = system: Proteus vulgaris; experiment: Antibacterial activity against 10^5 CFU/mL Proteus vulgaris MTCC 1771 after 24 hrs by agar streak dilution method; format: functional; conditions: MTCC 1771, 24 h; summary of the method: as §2
[12] = system: Shigella flexneri; experiment: Antibacterial activity against 10^5 CFU/mL Shigella flexneri MTCC 1457 after 24 hrs by agar streak dilution method; format: functional; conditions: MTCC 1457, 24 h; summary of the method: as §2
[13] = system: Aspergillus niger; experiment: Antifungal activity against 10^5 CFU/mL Aspergillus niger MTCC 282 after 48 hrs by agar streak dilution method; format: functional; conditions: MTCC 282, 48 h; summary of the method: as §1
[14] = system: DU-145; experiment: Cytotoxicity against […] human DU145 cells after 48 hrs by SRB assay; format: functional; conditions: DU-145, 48 h
Summary of the method: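 SRB assay in DU-145 cells grown in RPMI 1640 with 10% FBS and 2 mM L-glutamine. Cells were plated and held 24 h before addition of four 10-fold concentrations. After 48 h, cells were TCA-fixed, stained with 0.4% SRB and read at 540 nm. GI50, TGI and LC50 were derived against time-zero and control wells; each value is the mean of three experiments.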

[15] = system: Klebsiella pneumoniae; experiment: Antibacterial activity against 10^5 CFU/mL Klebsiella pneumoniae MTCC 109 after 24 hrs by disc diffusion technique; format: functional; summary of the method: as §3
[16] = system: Staphylococcus aureus; experiment: Antibacterial activity against 10^5 CFU/mL Staphylococcus aureus MTCC 96 after 24 hrs by agar streak dilution method; format: functional; conditions: MTCC 96, 24 h; summary of the method: as §2
[17] = system: Bacillus cereus; experiment: Antibacterial activity against 10^5 CFU/mL Bacillus cereus MTCC 619 after 24 hrs by disc diffusion technique; format: functional; summary of the method: as §3
[18] = system: Escherichia coli; experiment: Antibacterial activity against 10^5 CFU/mL Escherichia coli MTCC 739 after 24 hrs by disc diffusion technique; format: functional; summary of the method: as §3
[19] = system: Staphylococcus aureus; experiment: Antibacterial activity against 10^5 CFU/mL Staphylococcus aureus MTCC 96 after 24 hrs by disc diffusion technique; format: functional; summary of the method: as §3
[20] = system: Mycobacterium tuberculosis; experiment: Antimycobacterial activity against 10^4 to 10^7 CFU/mL Mycobacterium tuberculosis H37Rv at 6.25 ug/ml by BACTEC MGIT method; format: functional
Summary of the method: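 Primary screen at 6.25 in the BACTEC MGIT system: modified Middlebrook 7H9 broth tubes with compound, seeded with 10⁴-10⁷ CFU/mL H37Rv plus 0.1 mL egg-based L.J. medium. Incubated at 37 ± 1 °C and read daily from day 2 under UV light against positive and uninoculated controls.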

[21] = system: Aspergillus fumigatus; experiment: Antifungal activity against 10^5 CFU/mL Aspergillus fumigatus MTCC 343 after 48 hrs by disc diffusion technique; format: functional
[22] = system: Shigella flexneri; experiment: Antibacterial activity against 10^5 CFU/mL Shigella flexneri MTCC 1457 after 24 hrs by disc diffusion technique; format: functional; summary of the method: as §3
[23] = system: Aspergillus clavatus; experiment: Antifungal activity against 10^5 CFU/mL Aspergillus clavatus MTCC 1323 after 48 hrs by agar streak dilution method; format: functional; conditions: MTCC 1323, 48 h; summary of the method: as §1
[24] = system: Salmonella typhi; experiment: Antibacterial activity against 10^5 CFU/mL Salmonella typhi MTCC 733 after 24 hrs by agar streak dilution method; format: functional, Salmonella enterica subsp. enterica serovar Typhi; conditions: Salmonella enterica, MTCC 733, 24 h
[25] = system: Aspergillus niger; experiment: Antifungal activity against 10^5 CFU/mL Aspergillus niger MTCC 282 after 48 hrs by disc diffusion technique; format: functional
[26] = system: Salmonella typhi; experiment: Antibacterial activity against 10^5 CFU/mL Salmonella typhi MTCC 733 after 24 hrs by disc diffusion technique; format: functional, Salmonella enterica subsp. enterica serovar Typhi
Summary of the method: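 Disc diffusion. Mueller-Hinton agar autoclaved 120 °C 30 min, poured 5 mm deep. Surface swabbed with 10⁵ CFU/mL suspension […]. 6.25 mm filter-paper discs soaked in compound in DMSO; DMSO-only disc as blank. Incubated 37 ± 1 °C, 24 h for bacteria or 48 h for fungi. Ciprofloxacin and ketoconazole discs as reference drugs. Inhibition zone measured in mm.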

Question: What does the source list for `N#Cc1ccc(Nc2nc(Oc3ccnc4ccccc34)nc(N3CCN(c4cccc(C(F)(F)F)c4)CC3)n2)cc1C(F)(F)F`?
Answer: MIC [1]: 25 µg/mL (≈ 39.3 µM); MIC [2]: 12.5 µg/mL (≈ 19.6 µM); MIC [3]: 25 µg/mL (≈ 39.3 µM); MIC [4]: 25 µg/mL (≈ 39.3 µM); inhibition zone (IZ) [5]: 26 mm; MIC [6]: 6.25 µg/mL (≈ 9.82 µM); inhibition zone (IZ) [7]: 25 mm; inhibition zone (IZ) [8]: 25 mm; MIC [9]: 6.25 µg/mL (≈ 9.82 µM); inhibition zone (IZ) [10]: 28 mm; MIC [11]: 12.5 µg/mL (≈ 19.6 µM); MIC [12]: 12.5 µg/mL (≈ 19.6 µM); MIC [13]: 12.5 µg/mL (≈ 19.6 µM); GI50 [14]: 38.7 µM; LC50 (concentration giving 50% net cell kill relative to time zero) [14]: > 100 µM; TGI [14]: 74.1 µM; inhibition zone (IZ) [15]: 23 mm; MIC [16]: 6.25 µg/mL (≈ 9.82 µM); inhibition zone (IZ) [17]: 28 mm; inhibition zone (IZ) [18]: 26 mm; inhibition zone (IZ) [19]: 28 mm; inhibition at 6.25 µg/mL [20]: 99%; inhibition zone (IZ) [21]: 27 mm; inhibition zone (IZ) [22]: 25 mm; MIC [23]: 12.5 µg/mL (≈ 19.6 µM); MIC [24]: 12.5 µg/mL (≈ 19.6 µM); inhibition zone (IZ) [25]: 27 mm; inhibition zone (IZ) [26]: 27 mm

Question: What does the source list for `COc1ccc(CN2CCN(c3nc(Nc4ccc(C#N)c(C(F)(F)F)c4)nc(Oc4ccnc5ccccc45)n3)CC2)c(OC)c1OC`?
Answer: MIC [1]: 25 µg/mL (≈ 37.2 µM); MIC [2]: 12.5 µg/mL (≈ 18.6 µM); MIC [3]: 25 µg/mL (≈ 37.2 µM); MIC [4]: 12.5 µg/mL (≈ 18.6 µM); inhibition zone (IZ) [5]: 25 mm; MIC [6]: 6.25 µg/mL (≈ 9.29 µM); inhibition zone (IZ) [7]: 26 mm; inhibition zone (IZ) [8]: 26 mm; MIC [9]: 6.25 µg/mL (≈ 9.29 µM); inhibition zone (IZ) [10]: 28 mm; MIC [11]: 6.25 µg/mL (≈ 9.29 µM); MIC [12]: 12.5 µg/mL (≈ 18.6 µM); MIC [13]: 12.5 µg/mL (≈ 18.6 µM); GI50 [14]: > 100 µM; LC50 (concentration giving 50% net cell kill relative to time zero) [14]: > 100 µM; TGI [14]: > 100 µM; inhibition zone (IZ) [15]: 23 mm; MIC [16]: 6.25 µg/mL (≈ 9.29 µM); inhibition zone (IZ) [17]: 26 mm; inhibition zone (IZ) [18]: 26 mm; inhibition zone (IZ) [19]: 28 mm; inhibition at 6.25 µg/mL [20]: 99%; inhibition zone (IZ) [21]: 27 mm; inhibition zone (IZ) [22]: 25 mm; MIC [23]: 12.5 µg/mL (≈ 18.6 µM); MIC [24]: 12.5 µg/mL (≈ 18.6 µM); inhibition zone (IZ) [25]: 27 mm; inhibition zone (IZ) [26]: 26 mm

Question: Which MIC [1] does the source give for `COc1ccc(N2CCN(c3nc(Nc4ccc(C#N)c(C(F)(F)F)c4)nc(Oc4ccnc5ccccc45)n3)CC2)cc1` here?
Answer: 25 µg/mL (≈ 41.8 µM)

Question: And the MIC [2]?
Answer: 12.5 µg/mL (≈ 20.9 µM)

Question: And the MIC [3]?
Answer: 50 µg/mL (≈ 83.5 µM)

Question: What about the MIC [4] of the same compound?
Answer: 25 µg/mL (≈ 41.8 µM)

Question: What about the “inhibition zone (IZ)” value [5] of the same compound?
Answer: 24 mm

Question: And the MIC [6]?
Answer: 6.25 µg/mL (≈ 10.4 µM)

Question: What about the “inhibition zone (IZ)” value [7] of the same compound?
Answer: 24 mm

Question: What about the “inhibition zone (IZ)” value [8] of the same compound?
Answer: 26 mm

Question: And the MIC [9]?
Answer: 6.25 µg/mL (≈ 10.4 µM)

Question: What about the “inhibition zone (IZ)” value [10] of the same compound?
Answer: 28 mm

Question: What about the MIC [11] of the same compound?
Answer: 12.5 µg/mL (≈ 20.9 µM)

Question: What about the MIC [12] of the same compound?
Answer: 12.5 µg/mL (≈ 20.9 µM)

Question: What about the MIC [13] of the same compound?
Answer: 25 µg/mL (≈ 41.8 µM)

Question: What about the GI50 [14] of the same compound?
Answer: > 100 µM

Question: What about the LC50 (concentration giving 50% net cell kill relative to time zero) [14] of the same compound?
Answer: > 100 µM

Question: And the TGI [14]?
Answer: > 100 µM

Question: And the “inhibition zone (IZ)” value [15]?
Answer: 23 mm

Question: What about the MIC [16] of the same compound?
Answer: 25 µg/mL (≈ 41.8 µM)

Question: What about the “inhibition zone (IZ)” value [17] of the same compound?
Answer: 28 mm

Question: What about the “inhibition zone (IZ)” value [18] of the same compound?
Answer: 25 mm

Question: What about the “inhibition zone (IZ)” value [19] of the same compound?
Answer: 24 mm

Question: What about the “inhibition zone (IZ)” value [21] of the same compound?
Answer: 27 mm

Question: And the “inhibition zone (IZ)” value [22]?
Answer: 23 mm

Question: And the MIC [23]?
Answer: 12.5 µg/mL (≈ 20.9 µM)

Question: And the MIC [24]?
Answer: 25 µg/mL (≈ 41.8 µM)

Question: And the “inhibition zone (IZ)” value [25]?
Answer: 25 mm

Question: And the “inhibition zone (IZ)” value [26]?
Answer: 24 mm

Reference: ChEMBL document CHEMBL1828552, “Synthesis and studies of novel 2-(4-cyano-3-trifluoromethylphenyl amino)-4-(quinoline-4-yloxy)-6-(piperazinyl/piperidinyl)-s-triazines as potential antimicrobial, antimycobacterial and anticancer agents” (2011)
